Measured values taken from publication PMC8897208 (Acta Pharmaceutica Sinica. B, 2021).

What was measured:
HDAC10 = molecular target: T1, HDAC10 (Homo sapiens, UniProt Q969S8); experiment: HDACs selectivity assay; format: biochemical
T1 sequence (Q969S8 1-669): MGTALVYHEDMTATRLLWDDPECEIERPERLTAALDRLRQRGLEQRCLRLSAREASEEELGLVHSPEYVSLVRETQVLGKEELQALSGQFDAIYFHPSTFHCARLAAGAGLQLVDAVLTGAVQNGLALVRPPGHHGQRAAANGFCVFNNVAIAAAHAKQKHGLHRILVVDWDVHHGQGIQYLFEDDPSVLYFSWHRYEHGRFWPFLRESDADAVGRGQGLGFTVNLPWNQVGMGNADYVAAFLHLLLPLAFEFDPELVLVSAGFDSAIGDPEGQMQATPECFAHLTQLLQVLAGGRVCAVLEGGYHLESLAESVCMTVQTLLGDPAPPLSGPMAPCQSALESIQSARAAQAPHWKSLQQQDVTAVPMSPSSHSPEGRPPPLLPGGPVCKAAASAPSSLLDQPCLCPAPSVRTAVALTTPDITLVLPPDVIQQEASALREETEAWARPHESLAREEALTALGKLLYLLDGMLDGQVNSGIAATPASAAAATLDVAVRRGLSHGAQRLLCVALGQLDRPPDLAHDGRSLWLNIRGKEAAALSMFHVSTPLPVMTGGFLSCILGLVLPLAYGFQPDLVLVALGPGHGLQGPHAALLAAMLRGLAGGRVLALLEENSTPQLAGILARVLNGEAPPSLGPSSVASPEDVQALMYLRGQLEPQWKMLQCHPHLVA
Outline: (§1)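 Enzyme selectivity panel was run by an outside contract lab to its standard assay protocols. IC50 values came from dose–response fitting of the data points. Each experiment was done independently at least three times.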

HDAC11 = molecular target: T2, HDAC11 (Homo sapiens, UniProt Q96DB2); experiment: HDACs selectivity assay; format: biochemical
T2 sequence (Q96DB2 1-347): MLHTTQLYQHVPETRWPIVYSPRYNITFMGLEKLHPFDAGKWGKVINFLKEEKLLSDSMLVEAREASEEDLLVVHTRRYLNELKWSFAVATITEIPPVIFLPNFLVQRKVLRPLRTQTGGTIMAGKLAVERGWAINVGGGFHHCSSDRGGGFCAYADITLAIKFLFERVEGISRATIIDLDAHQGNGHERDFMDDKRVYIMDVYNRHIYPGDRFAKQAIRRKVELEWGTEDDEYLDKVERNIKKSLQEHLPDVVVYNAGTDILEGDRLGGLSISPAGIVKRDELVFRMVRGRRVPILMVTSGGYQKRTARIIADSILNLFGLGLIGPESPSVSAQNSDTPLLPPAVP
Outline: as §1

HDAC2 = HDAC2 (Homo sapiens, UniProt Q92769); experiment: HDACs selectivity assay; format: biochemical
Outline: as §1

HDAC1 = HDAC1 (Homo sapiens, UniProt Q13547); experiment: HDACs selectivity assay; format: biochemical
Outline: as §1

BXPC-3 cells [1] = experiment: Western blot of SIRT6 substrates H3K9Ac, H3K18Ac, H3K56Ac; format: cell-based; details: BXPC-3, indicated doses of JYQ-42 for 24 h
Outline: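 BXPC-3 cells were grown in RPMI1640 and MiaPaCa-2 cells in DMEM, each with 10% FBS and penicillin/streptomycin, at 37 °C under 5% CO2. Both lines were STR-verified. Cells took test compound at 0, 10, 20 or 40 μmol/L for 24 or 48 h and were lysed in 1× SDS loading buffer. Proteins were separated on 12% SDS-PAGE and transferred to PVDF. Blocking used Tris-NaCl pH 7.5 with Tween-20 and 5% milk. Detection was chemiluminescent (HRP), with β-actin as loading control.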

HDAC6 = molecular target: T3, HDAC6 (Homo sapiens, UniProt Q9UBN7); experiment: HDACs selectivity assay; format: biochemical
T3 sequence (Q9UBN7 1-1215): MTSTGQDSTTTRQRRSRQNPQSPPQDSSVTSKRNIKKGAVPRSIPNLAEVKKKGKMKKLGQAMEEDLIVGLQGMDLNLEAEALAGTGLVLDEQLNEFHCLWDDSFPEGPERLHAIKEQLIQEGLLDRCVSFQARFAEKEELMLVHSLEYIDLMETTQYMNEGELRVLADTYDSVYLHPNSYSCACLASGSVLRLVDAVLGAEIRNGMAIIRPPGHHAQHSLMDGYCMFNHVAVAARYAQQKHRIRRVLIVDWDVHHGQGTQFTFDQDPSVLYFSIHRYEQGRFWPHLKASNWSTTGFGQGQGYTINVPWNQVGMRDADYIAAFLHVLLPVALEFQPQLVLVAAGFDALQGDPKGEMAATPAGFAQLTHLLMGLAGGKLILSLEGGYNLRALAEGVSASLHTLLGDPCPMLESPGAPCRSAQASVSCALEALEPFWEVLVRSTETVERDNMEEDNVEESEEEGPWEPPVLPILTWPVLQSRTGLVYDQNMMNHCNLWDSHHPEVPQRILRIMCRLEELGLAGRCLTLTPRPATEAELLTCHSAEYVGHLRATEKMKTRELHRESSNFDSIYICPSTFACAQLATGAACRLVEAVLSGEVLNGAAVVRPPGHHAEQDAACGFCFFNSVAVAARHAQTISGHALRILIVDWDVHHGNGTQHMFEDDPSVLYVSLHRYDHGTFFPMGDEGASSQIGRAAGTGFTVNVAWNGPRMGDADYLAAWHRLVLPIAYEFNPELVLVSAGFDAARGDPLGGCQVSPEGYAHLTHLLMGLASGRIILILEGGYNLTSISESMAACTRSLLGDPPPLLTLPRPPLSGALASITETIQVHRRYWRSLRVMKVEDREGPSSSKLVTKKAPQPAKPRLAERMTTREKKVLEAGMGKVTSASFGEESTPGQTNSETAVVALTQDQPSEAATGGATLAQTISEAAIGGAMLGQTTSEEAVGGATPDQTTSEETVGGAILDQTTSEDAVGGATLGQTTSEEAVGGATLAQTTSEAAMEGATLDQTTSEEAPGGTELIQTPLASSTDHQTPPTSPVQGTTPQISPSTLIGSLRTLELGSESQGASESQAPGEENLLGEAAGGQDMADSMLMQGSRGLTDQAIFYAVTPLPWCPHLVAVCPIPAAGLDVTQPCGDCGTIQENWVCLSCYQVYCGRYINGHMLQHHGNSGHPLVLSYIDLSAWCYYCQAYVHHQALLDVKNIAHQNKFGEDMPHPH
Outline: as §1

BXPC-3 cells [2] = experiment: ELISA for IL6, IL8 and TNF-α secretion; format: cell-based; details: BXPC-3, 30 ng/mL PMA, 10, 20, 40 μmol/L, 24 h
SIRT6 = SIRT6 (Homo sapiens, UniProt Q8N6T7); experiment: Biolayer interferometry; format: binding
HDAC5 = HDAC5 (Homo sapiens, UniProt Q9UQL6); experiment: HDACs selectivity assay; format: biochemical
Outline: as §1

Chain of HDAC1 (Q13547 whole entry): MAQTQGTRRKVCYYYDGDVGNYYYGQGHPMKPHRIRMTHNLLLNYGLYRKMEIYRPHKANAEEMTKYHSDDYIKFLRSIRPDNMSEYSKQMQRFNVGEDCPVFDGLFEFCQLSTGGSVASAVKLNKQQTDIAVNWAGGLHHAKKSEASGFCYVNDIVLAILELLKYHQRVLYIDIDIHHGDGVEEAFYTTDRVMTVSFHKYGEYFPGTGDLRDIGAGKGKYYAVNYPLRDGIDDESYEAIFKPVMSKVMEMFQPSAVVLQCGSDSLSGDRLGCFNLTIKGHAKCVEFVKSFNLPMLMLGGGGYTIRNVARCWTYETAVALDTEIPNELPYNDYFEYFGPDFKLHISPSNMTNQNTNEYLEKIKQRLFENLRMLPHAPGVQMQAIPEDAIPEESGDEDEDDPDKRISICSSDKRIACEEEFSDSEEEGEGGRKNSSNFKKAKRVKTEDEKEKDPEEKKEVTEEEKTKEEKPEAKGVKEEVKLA
Chain of SIRT6 (Q8N6T7 whole entry): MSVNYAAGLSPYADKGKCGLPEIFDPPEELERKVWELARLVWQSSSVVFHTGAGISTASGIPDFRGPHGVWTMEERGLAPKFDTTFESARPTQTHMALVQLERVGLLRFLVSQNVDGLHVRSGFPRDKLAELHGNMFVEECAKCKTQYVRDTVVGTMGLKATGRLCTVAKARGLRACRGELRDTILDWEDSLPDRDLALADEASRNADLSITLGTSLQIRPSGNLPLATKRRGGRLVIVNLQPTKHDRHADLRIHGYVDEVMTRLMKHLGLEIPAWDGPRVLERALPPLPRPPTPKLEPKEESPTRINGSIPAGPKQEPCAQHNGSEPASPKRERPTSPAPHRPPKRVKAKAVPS
Chain of HDAC2 (Q92769 whole entry): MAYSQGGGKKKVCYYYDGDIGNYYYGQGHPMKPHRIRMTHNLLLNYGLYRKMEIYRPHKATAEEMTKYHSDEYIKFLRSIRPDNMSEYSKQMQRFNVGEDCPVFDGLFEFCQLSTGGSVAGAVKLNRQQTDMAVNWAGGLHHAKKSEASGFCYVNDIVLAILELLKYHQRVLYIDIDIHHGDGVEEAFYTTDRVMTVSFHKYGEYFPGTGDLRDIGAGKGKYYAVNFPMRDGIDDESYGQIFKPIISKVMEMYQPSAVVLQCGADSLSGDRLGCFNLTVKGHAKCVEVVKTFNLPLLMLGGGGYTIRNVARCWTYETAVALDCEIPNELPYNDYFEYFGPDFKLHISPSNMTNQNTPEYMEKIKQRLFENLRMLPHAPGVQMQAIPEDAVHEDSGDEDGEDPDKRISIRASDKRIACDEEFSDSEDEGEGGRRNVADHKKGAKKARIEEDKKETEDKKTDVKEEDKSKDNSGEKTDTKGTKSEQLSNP
Chain of HDAC5 (Q9UQL6 whole entry): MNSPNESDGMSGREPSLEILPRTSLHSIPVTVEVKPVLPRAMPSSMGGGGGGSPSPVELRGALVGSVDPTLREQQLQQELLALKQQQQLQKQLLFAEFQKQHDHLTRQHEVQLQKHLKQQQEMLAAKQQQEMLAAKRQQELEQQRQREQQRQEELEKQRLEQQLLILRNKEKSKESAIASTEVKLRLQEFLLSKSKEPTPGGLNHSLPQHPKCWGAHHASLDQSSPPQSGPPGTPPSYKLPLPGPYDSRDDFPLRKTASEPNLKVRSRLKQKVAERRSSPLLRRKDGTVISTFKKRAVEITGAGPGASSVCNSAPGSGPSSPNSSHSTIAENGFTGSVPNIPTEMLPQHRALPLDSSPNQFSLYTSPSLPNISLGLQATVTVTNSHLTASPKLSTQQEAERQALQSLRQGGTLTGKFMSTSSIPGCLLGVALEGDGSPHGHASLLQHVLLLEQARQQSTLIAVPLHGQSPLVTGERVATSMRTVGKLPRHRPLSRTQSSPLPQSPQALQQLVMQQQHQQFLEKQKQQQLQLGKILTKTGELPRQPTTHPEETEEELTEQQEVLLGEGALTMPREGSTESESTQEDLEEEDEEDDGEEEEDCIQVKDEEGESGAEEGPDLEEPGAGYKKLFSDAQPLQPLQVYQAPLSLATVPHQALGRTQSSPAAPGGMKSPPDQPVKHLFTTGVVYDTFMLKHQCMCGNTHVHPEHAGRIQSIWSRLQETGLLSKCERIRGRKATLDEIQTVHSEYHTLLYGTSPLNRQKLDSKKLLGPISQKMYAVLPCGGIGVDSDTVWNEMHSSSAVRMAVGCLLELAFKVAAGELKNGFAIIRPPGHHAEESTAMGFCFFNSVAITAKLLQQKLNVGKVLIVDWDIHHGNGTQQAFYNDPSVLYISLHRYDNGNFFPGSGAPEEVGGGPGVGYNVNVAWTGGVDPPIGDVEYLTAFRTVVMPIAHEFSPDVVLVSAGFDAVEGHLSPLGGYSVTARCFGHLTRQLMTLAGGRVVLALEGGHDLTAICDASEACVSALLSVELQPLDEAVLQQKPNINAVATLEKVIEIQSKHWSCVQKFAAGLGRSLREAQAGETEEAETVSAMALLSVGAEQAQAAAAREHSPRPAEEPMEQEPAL

## Nc1nonc1-n1cc(C(=O)N/N=C/c2cc(Cl)cc(C(F)(F)F)c2)nn1 [JYQ-42]
HDAC10
  IC50: > 100 µM
HDAC11
  IC50: > 100 µM
HDAC2
  IC50: > 100 µM
HDAC1
  IC50: > 100 µM
BXPC-3 cells [1]
  levels of H3K9Ac, H3K18Ac and H3K56Ac: increased the levels of H3K9Ac, H3K18Ac and H3K56Ac in a dose-dependent manner
HDAC6
  IC50: > 100 µM
BXPC-3 cells [2]
  secretion levels of IL6, IL8 and TNF-α: blocked the secretion levels
SIRT6
  Kd: 13.2 µM
HDAC5
  IC50: > 100 µM
